Experimental data published in article PMC7658073 (Clinical Pharmacokinetics, 2020).
Like-named read-outs stand apart in the source and are kept apart here.

How the values were obtained:
[1] = Phase I DDI study with ketoconazole; format: in vivo, human
Procedure, shortened: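 Randomized, open-label, two-fold crossover in healthy men. Ketoconazole 200 mg BID orally for 3 days, given before and with a single oral 1.25 mg dose of test compound, fed, versus test compound alone.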

[2] = Phase I DDI study with sildenafil; format: in vivo, human
P-glycoprotein = P-glycoprotein (Homo sapiens, UniProt P08183); experiment: Substrate properties towards P-gp; format: in vitro ADME
[3] = biological target: T1, organic cation transporter 1 (Homo sapiens, UniProt O15245); experiment: Substrate properties towards OCT1; format: in vitro ADME
T1 sequence (O15245 1-554): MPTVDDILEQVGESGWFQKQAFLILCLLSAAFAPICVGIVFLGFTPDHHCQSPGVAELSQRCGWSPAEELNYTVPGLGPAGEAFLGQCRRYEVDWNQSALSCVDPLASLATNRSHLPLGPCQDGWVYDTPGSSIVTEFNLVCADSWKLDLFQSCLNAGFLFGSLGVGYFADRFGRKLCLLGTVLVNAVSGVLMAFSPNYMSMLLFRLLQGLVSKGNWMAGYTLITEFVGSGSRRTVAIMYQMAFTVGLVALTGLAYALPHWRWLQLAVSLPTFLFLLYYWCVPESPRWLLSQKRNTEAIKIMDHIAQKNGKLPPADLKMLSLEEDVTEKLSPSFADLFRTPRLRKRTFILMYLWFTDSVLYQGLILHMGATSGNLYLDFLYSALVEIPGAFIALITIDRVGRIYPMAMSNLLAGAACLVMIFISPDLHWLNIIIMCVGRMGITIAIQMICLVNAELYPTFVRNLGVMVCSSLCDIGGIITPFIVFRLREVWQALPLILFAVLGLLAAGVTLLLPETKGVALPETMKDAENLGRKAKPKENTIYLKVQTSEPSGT

MATE1 = biological target: T2, MATE1 (Homo sapiens, UniProt Q96FL8); experiment: Inhibitory potency towards MATE1; format: in vitro ADME
T2 sequence (Q96FL8 1-570): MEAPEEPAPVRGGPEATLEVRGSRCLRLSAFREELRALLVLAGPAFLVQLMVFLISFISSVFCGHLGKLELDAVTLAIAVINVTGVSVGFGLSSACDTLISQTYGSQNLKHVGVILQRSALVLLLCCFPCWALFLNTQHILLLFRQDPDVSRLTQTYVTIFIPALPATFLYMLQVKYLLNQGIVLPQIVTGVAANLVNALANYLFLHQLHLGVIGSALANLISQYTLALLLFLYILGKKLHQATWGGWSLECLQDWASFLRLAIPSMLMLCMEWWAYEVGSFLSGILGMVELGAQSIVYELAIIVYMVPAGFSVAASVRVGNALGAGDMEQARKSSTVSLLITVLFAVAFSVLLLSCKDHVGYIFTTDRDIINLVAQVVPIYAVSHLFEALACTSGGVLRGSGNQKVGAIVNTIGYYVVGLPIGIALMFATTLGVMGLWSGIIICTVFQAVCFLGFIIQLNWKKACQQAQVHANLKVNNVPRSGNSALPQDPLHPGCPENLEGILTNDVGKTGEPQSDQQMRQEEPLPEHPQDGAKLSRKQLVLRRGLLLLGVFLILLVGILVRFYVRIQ

MATE2K = MATE2K (Homo sapiens, UniProt Q86VL8); experiment: Inhibitory potency towards MATE2K; format: in vitro ADME
UGT1A4 = biological target: T3, UGT1A4 (Homo sapiens, UniProt P22310); experiment: Inhibitory potency towards UGT isoforms: UGT1A4; format: in vitro ADME
T3 sequence (P22310 29-534): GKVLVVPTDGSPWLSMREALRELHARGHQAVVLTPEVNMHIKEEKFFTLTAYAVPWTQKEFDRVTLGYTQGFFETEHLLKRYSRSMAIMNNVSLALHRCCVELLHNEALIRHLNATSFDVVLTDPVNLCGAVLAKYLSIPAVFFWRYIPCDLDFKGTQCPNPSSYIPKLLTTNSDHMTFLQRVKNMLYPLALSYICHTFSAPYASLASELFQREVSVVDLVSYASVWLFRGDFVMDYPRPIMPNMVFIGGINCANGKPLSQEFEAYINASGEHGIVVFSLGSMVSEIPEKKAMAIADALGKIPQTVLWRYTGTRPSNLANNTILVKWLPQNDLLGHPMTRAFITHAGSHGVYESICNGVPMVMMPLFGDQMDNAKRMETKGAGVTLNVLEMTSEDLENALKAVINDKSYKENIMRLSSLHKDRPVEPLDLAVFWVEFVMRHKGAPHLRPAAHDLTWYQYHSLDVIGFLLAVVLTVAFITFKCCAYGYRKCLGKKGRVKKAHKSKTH

UGT2B7 = biological target: T4, UGT2B7 (Homo sapiens, UniProt P16662); experiment: Inhibitory potency towards UGT isoforms: UGT2B7; format: in vitro ADME
T4 sequence (P16662 24-529): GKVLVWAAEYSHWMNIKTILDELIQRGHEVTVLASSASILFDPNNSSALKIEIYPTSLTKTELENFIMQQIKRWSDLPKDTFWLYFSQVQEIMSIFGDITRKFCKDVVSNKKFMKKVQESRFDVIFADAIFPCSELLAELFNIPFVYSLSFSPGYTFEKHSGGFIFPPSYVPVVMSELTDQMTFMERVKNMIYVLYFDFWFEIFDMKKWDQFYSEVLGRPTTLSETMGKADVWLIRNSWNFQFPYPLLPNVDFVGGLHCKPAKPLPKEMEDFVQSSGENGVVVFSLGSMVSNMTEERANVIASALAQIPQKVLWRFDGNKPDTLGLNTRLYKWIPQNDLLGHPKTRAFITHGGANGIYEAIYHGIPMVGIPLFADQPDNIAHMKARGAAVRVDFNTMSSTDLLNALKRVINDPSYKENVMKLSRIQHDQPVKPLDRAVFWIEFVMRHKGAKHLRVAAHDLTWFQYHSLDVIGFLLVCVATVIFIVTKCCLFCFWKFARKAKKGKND

[4] = multiple oral doses vericiguat 2.5 mg 2 h prior to sacubitril/valsartan; cited from earlier work
[5] = cited from earlier work
[6] = cited from earlier work; remark: listed apart in the source
[7] = tested on: major cytochrome P450 (CYP) isoforms; details: human liver microsomes; cited from earlier work
[8] = with ketoconazole 200 mg BID vs vericiguat 1.25 mg SD alone, fed
[9] = with sildenafil 100 mg vs without, vericiguat 10 mg QD, fed

Chain of P-glycoprotein (P08183 whole entry): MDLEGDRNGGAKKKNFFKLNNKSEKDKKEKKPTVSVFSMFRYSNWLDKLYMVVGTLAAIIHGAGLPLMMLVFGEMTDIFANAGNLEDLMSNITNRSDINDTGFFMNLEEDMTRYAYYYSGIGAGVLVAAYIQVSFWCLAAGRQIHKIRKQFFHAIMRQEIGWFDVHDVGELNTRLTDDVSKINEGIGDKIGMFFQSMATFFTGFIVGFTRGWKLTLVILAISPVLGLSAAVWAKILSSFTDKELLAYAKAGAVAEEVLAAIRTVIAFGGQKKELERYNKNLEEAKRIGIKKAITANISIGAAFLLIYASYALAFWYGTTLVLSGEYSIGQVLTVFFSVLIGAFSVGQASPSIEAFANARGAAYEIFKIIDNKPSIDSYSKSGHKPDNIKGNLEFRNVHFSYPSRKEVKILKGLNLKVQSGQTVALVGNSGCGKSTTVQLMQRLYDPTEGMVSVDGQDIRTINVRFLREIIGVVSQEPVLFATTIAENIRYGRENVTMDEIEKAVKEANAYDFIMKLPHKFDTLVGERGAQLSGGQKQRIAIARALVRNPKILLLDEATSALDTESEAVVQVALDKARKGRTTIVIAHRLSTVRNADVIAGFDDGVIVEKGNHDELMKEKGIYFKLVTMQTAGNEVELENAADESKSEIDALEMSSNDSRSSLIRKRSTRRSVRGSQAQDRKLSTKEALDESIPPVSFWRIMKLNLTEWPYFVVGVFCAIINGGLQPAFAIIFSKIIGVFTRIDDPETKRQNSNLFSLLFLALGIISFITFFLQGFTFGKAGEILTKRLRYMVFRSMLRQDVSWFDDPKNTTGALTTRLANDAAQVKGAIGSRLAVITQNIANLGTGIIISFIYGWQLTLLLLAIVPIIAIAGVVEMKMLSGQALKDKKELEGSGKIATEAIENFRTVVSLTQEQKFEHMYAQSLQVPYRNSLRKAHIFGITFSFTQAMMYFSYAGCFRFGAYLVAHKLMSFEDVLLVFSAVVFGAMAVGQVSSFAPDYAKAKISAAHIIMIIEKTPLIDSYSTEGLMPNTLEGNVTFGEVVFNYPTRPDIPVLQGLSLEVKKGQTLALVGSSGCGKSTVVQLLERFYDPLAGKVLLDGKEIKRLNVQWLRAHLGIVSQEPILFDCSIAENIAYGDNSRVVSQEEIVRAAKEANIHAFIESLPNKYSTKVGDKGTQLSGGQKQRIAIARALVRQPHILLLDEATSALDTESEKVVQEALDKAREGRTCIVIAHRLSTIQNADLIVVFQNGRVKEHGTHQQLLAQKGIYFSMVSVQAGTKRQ
Chain of MATE2K (Q86VL8 1-566 isoform Q86VL8-3): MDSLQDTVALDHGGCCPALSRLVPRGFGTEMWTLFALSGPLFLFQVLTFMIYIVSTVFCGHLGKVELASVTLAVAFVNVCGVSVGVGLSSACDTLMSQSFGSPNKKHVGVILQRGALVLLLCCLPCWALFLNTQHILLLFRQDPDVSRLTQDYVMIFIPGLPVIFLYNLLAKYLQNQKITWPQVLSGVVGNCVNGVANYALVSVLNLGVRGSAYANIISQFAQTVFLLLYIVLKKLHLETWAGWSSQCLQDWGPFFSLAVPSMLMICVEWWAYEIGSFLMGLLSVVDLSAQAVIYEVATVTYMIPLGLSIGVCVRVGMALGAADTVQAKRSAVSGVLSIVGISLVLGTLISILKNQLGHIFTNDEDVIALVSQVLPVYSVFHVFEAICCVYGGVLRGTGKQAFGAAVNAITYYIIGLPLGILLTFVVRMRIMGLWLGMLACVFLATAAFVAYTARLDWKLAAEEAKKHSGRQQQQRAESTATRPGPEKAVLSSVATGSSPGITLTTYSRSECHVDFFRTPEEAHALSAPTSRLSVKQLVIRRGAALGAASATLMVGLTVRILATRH

SMILES: COC(=O)Nc1c(N)nc(-c2nn(Cc3ccccc3F)c3ncc(F)cc23)nc1N [Vericiguat]
- Increase in vericiguat exposure (AUC) ([1]; co-administration with ketoconazole 200 mg twice daily): 13%
- AUC of vericiguat, point estimate of treatment ratio [1, 8]: 1.126
- Cmax of vericiguat, point estimate of treatment ratio [1, 8]: 1.109
- Decrease in vericiguat exposure (differences in PK parameters) ([2]; co-administration with sildenafil 50 mg): less than 9%
- AUC0–24,md of vericiguat, point estimate of treatment ratio [2, 9]: 0.993
- Cmax,md of vericiguat, point estimate of treatment ratio [2, 9]: 0.970
- Substrate of P-glycoprotein (P-glycoprotein): substrate
- Substrate of organic cation transporter 1 [3]: not a substrate
- IC50 (MATE1): > 10 µM
- IC50 (MATE2K): > 10 µM
- IC50 (UGT1A4): > 50 µM
- IC50 (UGT2B7): > 50 µM
- Effect on seated blood pressure [4]: no additional effect
- Clearance ([5]; healthy volunteers): 1.6 L/h
- Clearance ([5]; patients with HFrEF): 1.3 L/h
- Variability in steady-state AUC ([5]; population PK model, patients with HFrEF): about 30%
- Permeability [6]: highly permeable
- Solubility [6]: low-soluble
- Inhibitory effects on major cytochrome P450 (CYP) isoforms [7]: no inhibitory effects
